Square brackets hold non-standard residues; d marks the D form. Peptide text beside a SMILES is read from it. * marks the point of attachment. Fumaroyl(GlyGlyPheOH) = O=C(/C=C/C(=O)*)NCC(=O)NCC(=O)N[C@@H](Cc1ccccc1)C(=O)O; Chg = N[C@H](C(=O)O)C1CCCCC1; Dap = NC[C@H](N)C(=O)O
Experiments:
[1] = Inhibition of Plasmodium falciparum falcipain-2 after 12 hrs by fluorescence spectroscopy-based on-bead assay; parameters: concentration or dose not given beside the values; conditions: concentration not given here
Outline: (§1)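 Library members on resin (PEGA, theoretical loading 0.40 mmol/g; added as DMSO suspension, 0.64 mM final inhibitor) preincubated with enzyme 12 h, then Cbz-Phe-Arg-AMC 40 μM added; AMC release followed by fluorescence (ex 380/em 460 nm). Kinetics compared with inhibitor-free amino-PEGA resin.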

[2] = target: Rhodesain (Trypanosoma brucei rhodesiense) (UniProt Q95PM0); assay: Inhibition of Trypanosoma brucei rhodesiense rhodesain after 12 hrs by fluorescence spectroscopy-based on-bead assay; parameters: concentration or dose not given beside the values; conditions: concentration not given here; outline: as §1
Sequence of Rhodesain (Trypanosoma brucei rhodesiense) (Q95PM0 1-450): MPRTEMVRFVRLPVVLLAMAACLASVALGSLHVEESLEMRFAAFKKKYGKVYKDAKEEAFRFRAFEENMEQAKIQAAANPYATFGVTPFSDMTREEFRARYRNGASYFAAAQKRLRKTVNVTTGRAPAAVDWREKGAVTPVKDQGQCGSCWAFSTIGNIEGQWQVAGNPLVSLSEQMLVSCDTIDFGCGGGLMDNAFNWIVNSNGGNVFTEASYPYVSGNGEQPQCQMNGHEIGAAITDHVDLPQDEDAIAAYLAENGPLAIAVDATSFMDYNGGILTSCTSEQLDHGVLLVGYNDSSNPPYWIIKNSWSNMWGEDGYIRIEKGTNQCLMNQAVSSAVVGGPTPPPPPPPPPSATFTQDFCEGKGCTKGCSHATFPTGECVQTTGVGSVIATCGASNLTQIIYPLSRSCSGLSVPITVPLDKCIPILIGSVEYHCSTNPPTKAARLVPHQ

Compound	inhibition [1]	inhibition [2]
CC[C@H](C)[C@H](NC(=O)[C@H](CNC(C)=O)NC(=O)/C=C/C(=O)N[C@@H](C)C(=O)NCC(=O)N[C@@H](Cc1ccccc1)C(=O)O)C(=O)N[C@@H](CC(C)C)C(=O)N[C@H](C(N)=O)C(C)C (HELM PEPTIDE1{[C[C@H](NC(=O)/C=C/C(=O)[*:2])C(=O)NCC(=O)N[C@@H](Cc1ccccc1)C(=O)O].[O=C([C@H](CN[*:3])N[*:1])[*:2]].I.L.V.[am]}|PEPTIDE2{[ac]}$PEPTIDE1,PEPTIDE2,2:R3-1:R2$$$V2.0)	32%	61%
CC(C)[C@H](NC(=O)[C@H](C)NC(=O)[C@@H](NC(=O)[C@H](C)NC(=O)/C=C/C(=O)N[C@@H](C)C(=O)NCC(=O)N[C@@H](Cc1ccccc1)C(=O)O)C1CCCCC1)C(N)=O (HELM PEPTIDE1{[C[C@H](NC(=O)/C=C/C(=O)[*:2])C(=O)NCC(=O)N[C@@H](Cc1ccccc1)C(=O)O].A.[O=C([C@@H](N[*:1])C1CCCCC1)[*:2]].A.V.[am]}$$$$V2.0)	38%	26%
CC(C)C[C@H](NC(=O)[C@H](C)NC(=O)/C=C/C(=O)N[C@@H](C)C(=O)NCC(=O)N[C@@H](Cc1ccccc1)C(=O)O)C(=O)N[C@@H](C)C(=O)N[C@H](C(N)=O)C(C)C (HELM PEPTIDE1{[C[C@H](NC(=O)/C=C/C(=O)[*:2])C(=O)NCC(=O)N[C@@H](Cc1ccccc1)C(=O)O].A.L.A.V.[am]}$$$$V2.0)	62%	31%
CC(=O)NC[C@H](NC(=O)/C=C/C(=O)N[C@@H](C)C(=O)NCC(=O)N[C@@H](Cc1ccccc1)C(=O)O)C(=O)N[C@@H](Cc1ccccc1)C(=O)N[C@@H](CC(C)C)C(=O)N[C@H](C(N)=O)C(C)C (HELM PEPTIDE1{[C[C@H](NC(=O)/C=C/C(=O)[*:2])C(=O)NCC(=O)N[C@@H](Cc1ccccc1)C(=O)O].[O=C([C@H](CN[*:3])N[*:1])[*:2]].F.L.V.[am]}|PEPTIDE2{[ac]}$PEPTIDE1,PEPTIDE2,2:R3-1:R2$$$V2.0)	43%	52%
CC(C)[C@H](NC(=O)[C@@H](NC(=O)[C@H](Cc1ccccc1)NC(=O)[C@H](C)NC(=O)/C=C/C(=O)N[C@@H](C)C(=O)NCC(=O)N[C@@H](Cc1ccccc1)C(=O)O)C(C)C)C(N)=O (HELM PEPTIDE1{[C[C@H](NC(=O)/C=C/C(=O)[*:2])C(=O)NCC(=O)N[C@@H](Cc1ccccc1)C(=O)O].A.F.V.V.[am]}$$$$V2.0)	35%	55%
CC(C)[C@H](NC(=O)[C@@H](NC(=O)[C@@H](NC(=O)[C@H](Cc1ccccc1)NC(=O)/C=C/C(=O)N[C@@H](C)C(=O)NCC(=O)N[C@@H](Cc1ccccc1)C(=O)O)C1CCCCC1)C(C)C)C(N)=O (HELM PEPTIDE1{[C[C@H](NC(=O)/C=C/C(=O)[*:2])C(=O)NCC(=O)N[C@@H](Cc1ccccc1)C(=O)O].F.[O=C([C@@H](N[*:1])C1CCCCC1)[*:2]].V.V.[am]}$$$$V2.0)	45%	49%
CC(C)C[C@H](NC(=O)[C@@H](NC(=O)[C@H](Cc1ccccc1)NC(=O)/C=C/C(=O)N[C@@H](C)C(=O)NCC(=O)N[C@@H](Cc1ccccc1)C(=O)O)c1ccccc1)C(=O)N[C@H](C(N)=O)C(C)C (HELM PEPTIDE1{[C[C@H](NC(=O)/C=C/C(=O)[*:2])C(=O)NCC(=O)N[C@@H](Cc1ccccc1)C(=O)O].F.[Phg].L.V.[am]}$$$$V2.0)	53%	68%
CC(C)[C@H](NC(=O)[C@H](C)NC(=O)[C@@H](NC(=O)[C@H](CC(N)=O)NC(=O)/C=C/C(=O)NCC(=O)NCC(=O)N[C@@H](Cc1ccccc1)C(=O)O)c1ccccc1)C(N)=O (HELM PEPTIDE1{[O=C(/C=C/C(=O)[*:2])NCC(=O)NCC(=O)N[C@@H](Cc1ccccc1)C(=O)O].N.[Phg].A.V.[am]}$$$$V2.0)	64%	48%
CC(=O)NC[C@H](NC(=O)/C=C/C(=O)N[C@@H](C)C(=O)NCC(=O)N[C@@H](Cc1ccccc1)C(=O)O)C(=O)N[C@H](C(=O)N[C@H](C(=O)N[C@H](C(N)=O)C(C)C)C(C)C)c1ccccc1 (HELM PEPTIDE1{[C[C@H](NC(=O)/C=C/C(=O)[*:2])C(=O)NCC(=O)N[C@@H](Cc1ccccc1)C(=O)O].[O=C([C@H](CN[*:3])N[*:1])[*:2]].[Phg].V.V.[am]}|PEPTIDE2{[ac]}$PEPTIDE1,PEPTIDE2,2:R3-1:R2$$$V2.0)	20%	36%
CC(C)C[C@H](NC(=O)[C@H](C)NC(=O)/C=C/C(=O)N[C@@H](C)C(=O)NCC(=O)N[C@@H](Cc1ccccc1)C(=O)O)C(=O)N[C@H](C(=O)N[C@H](C(N)=O)C(C)C)C(C)C (HELM PEPTIDE1{[C[C@H](NC(=O)/C=C/C(=O)[*:2])C(=O)NCC(=O)N[C@@H](Cc1ccccc1)C(=O)O].A.L.V.V.[am]}$$$$V2.0)	40%	59%
CC(C)[C@H](NC(=O)[C@H](C)NC(=O)[C@@H](NC(=O)[C@H](CCC(N)=O)NC(=O)/C=C/C(=O)NCC(=O)NCC(=O)N[C@@H](Cc1ccccc1)C(=O)O)c1ccccc1)C(N)=O (HELM PEPTIDE1{[O=C(/C=C/C(=O)[*:2])NCC(=O)NCC(=O)N[C@@H](Cc1ccccc1)C(=O)O].Q.[Phg].A.V.[am]}$$$$V2.0)	34%	17%
CC[C@H](C)[C@H](NC(=O)[C@H](Cc1ccccc1)NC(=O)/C=C/C(=O)N[C@@H](C)C(=O)NCC(=O)N[C@@H](Cc1ccccc1)C(=O)O)C(=O)N[C@H](C(=O)N[C@H](C(N)=O)C(C)C)C(C)C (HELM PEPTIDE1{[C[C@H](NC(=O)/C=C/C(=O)[*:2])C(=O)NCC(=O)N[C@@H](Cc1ccccc1)C(=O)O].F.I.V.V.[am]}$$$$V2.0)	45%	43%
CC(C)C[C@H](NC(=O)[C@H](Cc1ccccc1)NC(=O)[C@H](CC(N)=O)NC(=O)/C=C/C(=O)N[C@@H](C)C(=O)NCC(=O)N[C@@H](Cc1ccccc1)C(=O)O)C(=O)N[C@H](C(N)=O)C(C)C (HELM PEPTIDE1{[C[C@H](NC(=O)/C=C/C(=O)[*:2])C(=O)NCC(=O)N[C@@H](Cc1ccccc1)C(=O)O].N.F.L.V.[am]}$$$$V2.0)	58%	64%
CC(C)[C@H](NC(=O)[C@H](C)NC(=O)[C@H](Cc1ccccc1)NC(=O)[C@H](CCC(N)=O)NC(=O)/C=C/C(=O)NCC(=O)NCC(=O)N[C@@H](Cc1ccccc1)C(=O)O)C(N)=O (HELM PEPTIDE1{[O=C(/C=C/C(=O)[*:2])NCC(=O)NCC(=O)N[C@@H](Cc1ccccc1)C(=O)O].Q.F.A.V.[am]}$$$$V2.0)	54%	41%
CC(C)C[C@H](NC(=O)[C@@H](NC(=O)[C@H](C)NC(=O)/C=C/C(=O)N[C@@H](C)C(=O)NCC(=O)N[C@@H](Cc1ccccc1)C(=O)O)C1CCCCC1)C(=O)N[C@H](C(N)=O)C(C)C (HELM PEPTIDE1{[C[C@H](NC(=O)/C=C/C(=O)[*:2])C(=O)NCC(=O)N[C@@H](Cc1ccccc1)C(=O)O].A.[O=C([C@@H](N[*:1])C1CCCCC1)[*:2]].L.V.[am]}$$$$V2.0)	43%	59%
CC[C@H](C)[C@H](NC(=O)[C@H](C)NC(=O)/C=C/C(=O)NCC(=O)NCC(=O)N[C@@H](Cc1ccccc1)C(=O)O)C(=O)N[C@H](C(=O)N[C@H](C(N)=O)C(C)C)C(C)C (HELM PEPTIDE1{[O=C(/C=C/C(=O)[*:2])NCC(=O)NCC(=O)N[C@@H](Cc1ccccc1)C(=O)O].A.I.V.V.[am]}$$$$V2.0)	32%	33%
CC(C)[C@H](NC(=O)[C@H](C)NC(=O)[C@H](Cc1ccccc1)NC(=O)[C@H](CC(N)=O)NC(=O)/C=C/C(=O)NCC(=O)NCC(=O)N[C@@H](Cc1ccccc1)C(=O)O)C(N)=O (HELM PEPTIDE1{[O=C(/C=C/C(=O)[*:2])NCC(=O)NCC(=O)N[C@@H](Cc1ccccc1)C(=O)O].N.F.A.V.[am]}$$$$V2.0)	61%	66%
CC(C)[C@H](NC(=O)[C@@H](NC(=O)[C@@H](NC(=O)[C@H](C)NC(=O)/C=C/C(=O)N[C@@H](C)C(=O)NCC(=O)N[C@@H](Cc1ccccc1)C(=O)O)C1CCCCC1)C(C)C)C(N)=O (HELM PEPTIDE1{[C[C@H](NC(=O)/C=C/C(=O)[*:2])C(=O)NCC(=O)N[C@@H](Cc1ccccc1)C(=O)O].A.[O=C([C@@H](N[*:1])C1CCCCC1)[*:2]].V.V.[am]}$$$$V2.0)	57%	34%
CC[C@H](C)[C@H](NC(=O)[C@H](CNC(C)=O)NC(=O)/C=C/C(=O)NCC(=O)NCC(=O)N[C@@H](Cc1ccccc1)C(=O)O)C(=O)N[C@@H](C)C(=O)N[C@H](C(N)=O)C(C)C (HELM PEPTIDE1{[O=C(/C=C/C(=O)[*:2])NCC(=O)NCC(=O)N[C@@H](Cc1ccccc1)C(=O)O].[O=C([C@H](CN[*:3])N[*:1])[*:2]].I.A.V.[am]}|PEPTIDE2{[ac]}$PEPTIDE1,PEPTIDE2,2:R3-1:R2$$$V2.0)	29%	29%
CC(C)C[C@H](NC(=O)[C@H](C)NC(=O)/C=C/C(=O)NCC(=O)NCC(=O)N[C@@H](Cc1ccccc1)C(=O)O)C(=O)N[C@@H](C)C(=O)N[C@H](C(N)=O)C(C)C (HELM PEPTIDE1{[O=C(/C=C/C(=O)[*:2])NCC(=O)NCC(=O)N[C@@H](Cc1ccccc1)C(=O)O].A.L.A.V.[am]}$$$$V2.0)	57%	40%
CC(C)C[C@H](NC(=O)[C@@H](NC(=O)[C@H](C)NC(=O)/C=C/C(=O)NCC(=O)NCC(=O)N[C@@H](Cc1ccccc1)C(=O)O)C1CCCCC1)C(=O)N[C@H](C(N)=O)C(C)C (HELM PEPTIDE1{[O=C(/C=C/C(=O)[*:2])NCC(=O)NCC(=O)N[C@@H](Cc1ccccc1)C(=O)O].A.[O=C([C@@H](N[*:1])C1CCCCC1)[*:2]].L.V.[am]}$$$$V2.0)	43%	60%
CC(=O)NC[C@H](NC(=O)/C=C/C(=O)NCC(=O)NCC(=O)N[C@@H](Cc1ccccc1)C(=O)O)C(=O)N[C@H](C(=O)N[C@H](C(=O)N[C@H](C(N)=O)C(C)C)C(C)C)C1CCCCC1 ({Fumaroyl(GlyGlyPheOH)}-[Dap](Ac)[Chg]VV-NH2)	52%	52%
